This is an account of results in ChEMBL document CHEMBL1132560, “N-Substituted 2-(2,6-dinitrophenylamino)propanamides: novel prodrugs that release a primary amine via nitroreduction and intramolecular cyclization” (J Med Chem, 1999).

Test [1] can be described thus: 4-methoxyaniline yield was measured from 8 fold reduced forms of compound at pH 7.4. The method, boiled down: (§1)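 Anaerobic aqueous solutions with 0.5 M 2-propanol were γ-irradiated to deliver a set number of molar equiv of reducing species (e⁻aq, (CH₃)₂C•OH), at room temperature. pH 7.4 runs used 0.01 M phosphate, pH 4.0 runs 0.01 M formate. […] Released 4-methoxyaniline was quantified by C-18 HPLC with diode-array detection.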

Test [2] is described as follows: 4-methoxyaniline yield was measured from 4 fold reduced forms of compound at pH 7.4. The method, boiled down: as §1
Test [3] can be described thus: 4-methoxyaniline yield was measured from 8 fold reduced forms of compound at pH 4. In outline:
as §1

Test [4] is described as follows: 4-methoxyaniline yield was measured from 4 fold reduced forms of compound at pH 4. In outline: as §1
Another test concerns CHO-AA8. The test is described as follows: Cytotoxicity on AA8 cell growth (reduce cell number by 50%). It counts as functional, cell-based. The conditions noted are these: Cricetulus griseus. In outline: (§2)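 Cells in αMEM with 5% FBS plus penicillin/streptomycin were seeded per well at 200 (AA8), 300 (UV4), 75 (EMT6) or 600 (SKOV3) cells and grown 24 h. Drugs came from DMSO stocks (final DMSO <1%), pH 7.4. Exposure was aerobic for 4 h, followed by washing, 4–5 days further growth and methylene blue staining. IC₅₀ was set as 50% growth inhibition relative to same-plate controls. Mean ± SEM of 3–5 experiments.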

The next test concerns EMT6. The test is described as follows: Cytotoxicity on EMT6 cell growth (reduce cell number by 50%). It counts as functional, cell-based. As to conditions: Mus musculus. The method, boiled down:
as §2

The subject of a further test is SK-OV-3. As to the kind of experiment: Cytotoxicity on SKOV3 cell growth (reduce cell number by 50%). It counts as functional, cell-based. The conditions noted are these: Homo sapiens. The method, boiled down:
as §2

Test [5] concerns UV4. As to the kind of experiment: Compound concentration to reduce plating efficiency of UV4 cells to 10% controls under aerobic conditions of 20% oxygen to that under […]. It counts as functional. The method, boiled down: (§3)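 UV4 cells were grown to early plateau phase in spinner flasks and resuspended in fresh medium. Cells and drug in medium were pre-gassed for 1 h with 5% CO₂ in air (20% O₂) or in N₂. Cells at 10⁶/mL were then exposed for 1 h with continuous gassing and assayed clonogenically. C₁₀ is the concentration giving 10% surviving fraction; hypoxic selectivity is the ratio of aerobic to N₂ C₁₀. Mean ± SEM of 3 experiments.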

Test [6] has as its system UV4. As to the kind of experiment: Compound's concentration to reduce plating efficiency of UV4 cells to 10% controls under aerobic conditions of 20% oxygen. It counts as functional. The method, boiled down:
as §3

The subject of test [7] is UV4. The test is described as follows: Cytotoxicity on UV4 cell growth (reduce cell number by 50%). It counts as functional, cell-based. As to conditions: Cricetulus griseus. The method, boiled down:
as §2

Test [8] can be described thus: 4-methoxyaniline yield was measured from 8 fold reduced forms of compound at 4. In outline: as §1
A short description of test [9]: 4-methoxyaniline yield was measured from 4 fold reduced forms of compound at 4. The method, boiled down: as §1

For the compound `COc1ccc(NC(=O)C(C)Nc2c([N+](=O)[O-])cc(C(=O)NCCN(C)C)cc2[N+](=O)[O-])cc1` (stereo unspecified), the Release in test [1] and in test [2] was 89% each time.

For the compound `COc1ccc(NC(=O)CNc2c([N+](=O)[O-])cc(C(=O)NCCO)cc2[N+](=O)[O-])cc1`, the Release came to 83% in [3], 69% in test [1], 69% in test [2] and 83% in [4].

What is called IC50 is the midpoint of a concentration-inhibition curve. As to `COc1cc2cc(C(=O)N3CC(CCl)c4c3cc(NC(=O)C(C)Nc3c([N+](=O)[O-])cc(C(=O)NCCN(C)C)cc3[N+](=O)[O-])c3ccccc43)[nH]c2c(OC)c1OC` (stereo unspecified), the IC50 came out at 95 nM in the test on CHO-AA8, 41 nM in the test with EMT6, 87 nM with SK-OV-3 and 53 nM in the test on UV4 [7]. Also, the C10 in the test with UV4 [5] is reported as 1.8 air/N2; in the test on UV4 [6] it was 490 nM.

`COc1ccc(NC(=O)CN(C)c2c([N+](=O)[O-])cc(C(=O)NCCO)cc2[N+](=O)[O-])cc1`: the Release in test [3] worked out at 100%; in [4], 80%.

As for `COc1ccc(NC(=O)C(C)Nc2c([N+](=O)[O-])cc(C(=O)NCCO)cc2[N+](=O)[O-])cc1` (stereo unspecified), the Release was determined as 97% in test [8], 77% in test [1], 77% in test [2] and 97% in test [9].

As to `COc1ccc(NC(=O)C(C)N(C)c2c([N+](=O)[O-])cc(C(=O)NCCO)cc2[N+](=O)[O-])cc1` (stereo unspecified), the Release was found to be 94% in test [3] and 80% in test [4].

With `COc1ccc(NC(=O)C(C)Nc2c([N+](=O)[O-])cc(C(=O)NCC(O)CO)cc2[N+](=O)[O-])cc1` (stereo unspecified), the Release in test [1] and in [2] was 92% each time.

As for `COc1cc2cc(C(=O)N3CC(CCl)c4c3cc(N)c3ccccc43)[nH]c2c(OC)c1OC` (stereo unspecified), the IC50 in the test on CHO-AA8 is 0.46 nM; with EMT6 it was 0.27 nM; in the test on SK-OV-3, 1 nM; with UV4 [7], 0.29 nM. In addition, the C10 is recorded as 1.1 air/N2 with UV4 [5] and 3.4 nM in the test on UV4 [6].

Turning to `CC(Nc1c([N+](=O)[O-])cc(C(=O)NCCN(C)C)cc1[N+](=O)[O-])C(=O)Nc1ccc(N(CCCl)CCCl)cc1` (stereo unspecified), the 50% inhibitory concentration (IC50) in the test with CHO-AA8 was determined as 10500 nM; with EMT6 it was 1300 nM; in the test on SK-OV-3 it was 1300 nM; in the test on UV4 [7] it was 3000 nM. Further, the results for the C10 with UV4 [5] and with UV4 [6] were 1.3 air/N2 and 2100 nM, respectively.

For the compound `COc1ccc(NC(=O)C(C)(C)Nc2c([N+](=O)[O-])cc(C(=O)NCCO)cc2[N+](=O)[O-])cc1`, the Release in test [1] and in test [2] was 90% in each case.
